Compound activity (PubChem BioAssay)
Insulin prom up: insulin promoter activators in MIN6 cells, imaging, high-content screening, mouse beta cells; MIN6 insulin promoter-GFP reporter; stronger effect = higher value; z-score at 5 µM; 190,000 compounds, 0.3% hits; AID 1625, 2009;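 active = z-score above 3 at 5 µM with at least 500 cells counted in the well; inconclusive = wells under 500 cells, flagged as cytotoxic or low count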
SR-BI DiI-HDL act: activators of SR-BI mediated DiI-HDL uptake, primary screen, ldlA[mSR-BI] CHO cells, DiI fluorescence; activation, % at 12.5 µM; 320,000 compounds, 0.096% hits; 3 h; 100 = double the neutral-control signal;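 active = mean replicate activation of at least 60% and every replicate at or above 60%; inconclusive = mean or all-replicate condition met, but not both; inactive = mean below 60% and not all replicates reaching 60%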
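System: CHO ldlA[mSR-BI] cells / Medium: HEPES-buffered (25 mM, pH 7.4) F12 plus 0.5% BSA / Probe or stimulus: labelled HDL, 10 µg/mL / Doses: single compound concentration, delivered by pin transfer / Schedule: 3 h, 37 °C / Measured by: DiI fluorescence, bottom read / Measure: cell-associated DiI fluorescence as measure of HDL uptake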
m5-HT2A agonist: mouse Htr2a agonists via beta-arrestin recruitment, primary screen, cell-based, luminescence; 360,000 compounds, 0.66% hits; activation, % at 7.6 µM; CHO-K1 mHTR2A beta-arrestin complementation; percent of 30 µM serotonin response; 5-hydroxytryptamine receptor 2A (Mus musculus), P35363;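 active = activation above a run cutoff, the mean activation of all tested compounds plus 3 SD, cut at about 14% in these data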
Calb FLC: C. albicans growth inhibition with fluconazole, primary screen, CaCi-2 strain, Alamar Blue fluorescence; C. albicans CaCi-2 + fluconazole, 48 h; growth inhibition, % (no concentration beside the values); 300,000 compounds, 0.57% hits; AID 1979, 2009;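 active = growth inhibition above about 58% in most replicates, limit read from the data, passing the limit was not always enough; inconclusive = exactly half the replicates above a set limit; inactive = most replicates below a set limit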;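 note: all wells also contain fluconazole at 8 µg/ml as a sub-toxic cotreatment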
MIN6 prolif-1: inducers of MIN6 beta-cell proliferation, primary screen, ATP luminescence, uHTS; MIN6 cells proliferation, ATPlite luminescence, 48 h; cells starved in 0.2% serum; 100% = growth in 10% serum; proliferation, % at 10 µM; 330,000 compounds, 0.29% hits;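 active = compounds whose signal lies at least 3.5 SD above the mean of all wells on their plate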
SR-BI HDL uptake: inhibitors of SR-BI mediated HDL lipid uptake, primary screen, ldlA[mSR-BI] cells, fluorescence, single point; 320,000 compounds, 0.96% hits; ldlA[mSR-BI] CHO cells, DiI-HDL uptake fluorescence, 3 h; inhibition, % at 12.5 µM; Scavenger receptor class B member 1 (Mus musculus), Q61009;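 active = mean replicate inhibition of at least 70% and a set share of replicates each scoring 70 or more; inconclusive = meets just one of the two criteria; inactive = fails both criteria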
Target sequence (Q61009 whole entry, looked up): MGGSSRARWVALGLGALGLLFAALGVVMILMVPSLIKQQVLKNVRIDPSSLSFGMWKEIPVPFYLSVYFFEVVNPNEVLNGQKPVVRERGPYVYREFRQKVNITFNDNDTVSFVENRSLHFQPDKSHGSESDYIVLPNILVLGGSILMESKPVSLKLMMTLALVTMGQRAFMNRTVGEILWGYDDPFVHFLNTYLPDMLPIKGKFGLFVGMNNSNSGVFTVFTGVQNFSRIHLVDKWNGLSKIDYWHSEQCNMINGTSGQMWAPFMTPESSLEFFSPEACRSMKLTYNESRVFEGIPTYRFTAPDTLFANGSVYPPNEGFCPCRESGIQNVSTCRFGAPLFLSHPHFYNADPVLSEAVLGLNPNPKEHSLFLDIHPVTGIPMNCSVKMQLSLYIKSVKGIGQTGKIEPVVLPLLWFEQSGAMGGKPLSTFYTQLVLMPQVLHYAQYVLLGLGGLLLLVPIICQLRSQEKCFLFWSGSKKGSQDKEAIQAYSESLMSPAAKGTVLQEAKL
MIN6 prolif-2: inducers of beta-cell proliferation in MIN6, confirmation, MIN6 cells, mouse | ATPlite luminescence, 48 h; cells kept in 0.2% serum; scaled between 0.2% and 10% serum | 920 tested, under 10 active | AID 463095, 2010 | shares compounds with MIN6 prolif-1 | proliferation increase, % at 50 µM;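 active = proliferation increase above 40% at any of the four tested concentrations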
Hits are given with their value; – = inactive; ? = inconclusive; · = no result shown. Most compounds without a hit are left out; they make up all but 2.4% or so of the library.

SMILES	Insulin prom up	SR-BI DiI-HDL act	m5-HT2A agonist	Calb FLC	MIN6 prolif-1	SR-BI HDL uptake	MIN6 prolif-2
Cc1ccc(C2(c3ccccc3)NC(=O)N(CC(=O)NCc3ccccc3)C2=O)cc1C (stereo not given)	·	–	–	·	–	–	·
COc1ccccc1NC(=O)CCCN1C(=O)C(c2ccccc2)Oc2cccnc21 (stereo not given)	·	–	–	–	12.6	–	–
CC1CN(Cc2ccccc2)C(=O)N(c2ccccc2)C1=O (stereo not given)	·	–	–	·	·	–	·
CC(=O)Nc1ccc(NC(=O)C(C)OC(=O)c2cccc(S(=O)(=O)N3CCCCCC3)c2)cc1 (stereo not given)	·	–	–	–	12.4	–	–
COC(=O)c1nn(-c2ccccc2)c(Sc2ccc(OC)cc2)c1/C=N/O	–	–	–	–	6.5	–	–
CCn1ncc(S(=O)(=O)Nc2cc(Cl)ccc2C)c1C	·	·	–	–	–	–	·
C=CCN1C(=O)/C(=C2/Sc3ccccc3N2CCCS(=O)(=O)O)SC1=S	–	–	–	–	6.4	–	–
COc1ccc(N(C(=O)CNC(=O)c2cccs2)C(C(=O)NC2CCCC2)c2ccncc2)cc1 (stereo not given)	·	–	–	–	7.3	–	–
CCOc1cc(/C=N/n2nnnc2N)ccc1OCc1c(C)no[n+]1[O-]	·	–	–	–	0.0	–	–
CCOc1ccccc1-n1c(SCC(=O)N2CCCc3ccccc32)nnc1-c1cccnc1	–	–	–	–	6.6	–	–
C=C[C@@]1(C)CC(=O)[C@]2(O)[C@@]3(C)[C@@H](O)CCC(C)(C)[C@@H]3[C@H](O)[C@H](OC(C)=O)[C@@]2(C)O1	·	–	–	·	16.8	–	–
C=CCn1c(Cc2c(C)[nH]c3ccccc23)nnc1SCC(=O)NCc1ccc(F)cc1	–	–	–	–	6.9	–	–
Cc1ccc(C(=O)OCC(=O)Nc2sccc2C(N)=O)cc1NC(=O)c1ccco1	·	–	–	–	6.1	–	–
COc1ccc(C2C3=C(CCCC3=O)Nc3c(-c4ccccc4)c(C)nn32)cc1 (stereo not given)	–	–	–	–	–	–	·
COc1nc(N(C)C)nc(N(C#N)S(=O)(=O)c2ccc(C)cc2)n1	·	–	–	–	5.8	–	–
C/C(=N/Nc1ncc(C(F)(F)F)cc1Cl)c1ccncc1	–	–	–	–	7.8	–	–
Cc1cc(C(=O)OCC(=O)NCCN2C(=O)CSC2=O)ccc1[N+](=O)[O-]	·	–	–	·	9.7	–	–
CC(C)(C)NC(=O)C(c1ccc(-c2ccccc2)cc1)N(C[C@H]1CC[C@@H]([C@@H]2CC[C@H](CO)O2)O1)C(=O)c1ccc(C(C)(C)C)cc1 (stereo not given in full)	·	–	–	·	·	–	·
Fc1ccccc1NC(=S)N1CCN(Cc2ccc3c(c2)OCO3)CC1	–	–	–	–	7.4	–	–
CCCCN1C2=C(C(=O)CC(C)(C)C2)C(c2ccccc2)C2=C1c1ccccc1C2=O (stereo not given)	·	–	–	–	8.2	–	–
CN(CC(=O)Nc1c(Cl)cccc1Cl)C(=O)CCNS(=O)(=O)c1ccccc1C(F)(F)F	·	–	–	–	12	–	–
CCN(CC)C(=O)C1=C(C)N(Cc2ccc(OC)cc2)C(=O)C(CC(=O)NC2CCCCC2)C1 (stereo not given)	·	·	–	·	·	·	·
CCCCCCCC(=O)NNC(=O)c1ccc([N+](=O)[O-])cc1	–	–	–	–	–	–	·
CCC(=O)N1CCC1(C)C(=O)Nc1ncc(C)s1 (stereo not given)	·	·	–	·	·	·	·
Cc1c(C(=O)NCc2ccc(C(C)C)cc2)sc(=O)n1Cc1ccc(S(=O)(=O)N(C)C)cc1	·	·	–	·	·	·	·
SMILES	Insulin prom up	SR-BI DiI-HDL act	m5-HT2A agonist	Calb FLC	MIN6 prolif-1	SR-BI HDL uptake	MIN6 prolif-2
COc1ccccc1NC(=O)/C(C#N)=C/c1ccc(OCCN2CCOCC2)c(OC)c1	·	–	–	–	–	?	·
CCCOc1ccc(NC(=O)C2CC(=O)N(C)C(=Nc3cccc(OC)c3)S2)cc1 (stereo not given)	–	–	–	–	–	–	·
CCOc1ccc(CCNS(=O)(=O)c2ccc3c(c2)N(C(C)=O)CCO3)cc1OCC	·	–	–	–	15	–	–
NC(=O)[C@@H]1CCCN1Cc1c(C(=O)N2CCc3ccccc3C2)nc2ccc(Cl)cn12	·	–	–	–	–	–	·
O=C(c1ccc2c3c(cccc13)CC2)N1CCOCC1	–	–	–	–	5.3	–	–
COc1ccc(C(=O)N=C2SC3CS(=O)(=O)CC3N2Cc2ccc(OC)c(OC)c2)cc1 (stereo not given)	·	–	–	–	11	–	–
Cc1cc(C)n(C(=O)COc2ccc([N+](=O)[O-])cc2)n1	–	–	–	–	5.3	–	–
CCN(CC)CCN(C(=O)CN1C(=O)c2ccccc2C1=O)c1nc2cc3c(cc2s1)OCO3	·	–	–	–	10	–	–
COc1cc(/C(C)=N/NC(=O)c2nnn(-c3nonc3N)c2-c2cccs2)ccc1O	·	–	–	–	4.6	–	–
CC(=O)c1c(C)[nH]c(C(=O)Nc2ccc(S(=O)(=O)N(C)C)cc2)c1C	–	–	–	–	–	–	·
COc1ccccc1N(CC(O)CN1CCOCC1)S(=O)(=O)c1ccccc1 (stereo not given)	·	·	–	–	19.4	·	–
COC(=O)c1ccc(N2CCN(C)CC2)c(NC(=O)COc2ccc(OC)cc2)c1	·	–	–	–	–	–	·
COc1ccc(-c2nn3c(C4CCCCC4)nnc3s2)cc1OC	–	–	–	–	9.1	–	–
O=S1(=O)N=C(c2ccccc2)C=C(c2ccccc2)N1	·	–	–	·	·	–	·
CCC(Cc1ccccc1)NC(=O)C1=C(C)C(=O)OC12CCC(C)CC2 (stereo not given)	–	–	–	–	7.7	–	–
O=[N+]([O-])c1ccc(N2CCN(c3ccccn3)CC2)c(Cl)c1	·	·	–	–	–	·	·
COC(=O)c1cccnc1Oc1ccccc1	–	–	–	–	–	–	·
Cn1ncc2c(N3CCN(c4ccc(Cl)c(Cl)c4)CC3)ncnc21	–	–	–	–	–	–	·
COc1cccc2c1Oc1ncccc1N(C(=O)CCC(=O)NCc1ccccc1)C2	·	–	–	–	–	–	·
COc1ccc(CN2CCCCC2c2cccnc2)c(OC)c1C (stereo not given)	–	–	–	–	6.7	–	–
Cc1ccc2nc(N3CCN(c4cccc(C)c4C)CC3)c3nnnn3c2c1	–	–	–	–	–	–	·
CC(C)CCSc1nc2[nH]ncc2c(=O)[nH]1	–	·	–	–	–	·	·
